Active and inactive are the calls of the source. The calls are words filed in the database; no cut-off is given here.
Tests used:
[1] = molecular target: Nuclear factor NF-kappa-B complex (Homo sapiens) (UniProt Q00653+P19838+Q04206); assay: Inhibition of TNFalpha-stimulated NF-kappaB signaling (unknown origin) expressed in HEK293 cells by luciferase reporter gene assay; assay type: cell-based
[2] = Inhibition of XBP1 mRNA splicing (unknown origin) expressed in mouse B16-F10-XBP1-DBD-luc cells incubated for 8 hrs by luciferase reporter gene assay; assay type: cell-based
[3] = molecular target: T1, Tyrosine-protein phosphatase non-receptor type 1 (Homo sapiens) (UniProt P18031); assay: Inhibition of PTP1B (unknown origin)
T1 sequence (whole entry): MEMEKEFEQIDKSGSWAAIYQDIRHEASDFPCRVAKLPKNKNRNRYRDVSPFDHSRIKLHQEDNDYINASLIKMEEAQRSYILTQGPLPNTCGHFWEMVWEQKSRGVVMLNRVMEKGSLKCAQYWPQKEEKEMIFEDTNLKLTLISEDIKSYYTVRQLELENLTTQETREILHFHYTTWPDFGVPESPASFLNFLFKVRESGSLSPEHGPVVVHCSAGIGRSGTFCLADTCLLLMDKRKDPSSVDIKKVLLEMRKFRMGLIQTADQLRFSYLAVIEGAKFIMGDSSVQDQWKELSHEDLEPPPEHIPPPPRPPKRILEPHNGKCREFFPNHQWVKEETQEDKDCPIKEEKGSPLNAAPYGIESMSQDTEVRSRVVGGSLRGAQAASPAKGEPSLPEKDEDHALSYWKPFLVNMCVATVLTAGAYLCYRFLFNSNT

[4] = system: Human immunodeficiency virus 1; assay: Antiviral activity against HIV-1 NL 4-3 infected in MT4 cells assessed as inhibition of virus-induced cytopathic effect; assay type: functional, organism-based; settings: Human immunodeficiency virus 1, NL 4-3, MT4
Method in brief: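 HIV-1 NL4-3-infected MT-4 cultures; run per a prior method with minor changes. The read-out is protection of cells from virus-induced cytopathic effect. EC50 is the concentration giving 50% protection, derived by curve fitting.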

[5] = Selectivity index, ratio of CC50 for human MT4 cells to EC50 for HIV-1 NL 4-3 infected in MT4 cells; assay type: toxicity, cell-based; settings: read-out: Ratio CC50/EC50

Nuclear factor NF-kappa-B complex (Homo sapiens), sequence (P19838 whole entry, looked up): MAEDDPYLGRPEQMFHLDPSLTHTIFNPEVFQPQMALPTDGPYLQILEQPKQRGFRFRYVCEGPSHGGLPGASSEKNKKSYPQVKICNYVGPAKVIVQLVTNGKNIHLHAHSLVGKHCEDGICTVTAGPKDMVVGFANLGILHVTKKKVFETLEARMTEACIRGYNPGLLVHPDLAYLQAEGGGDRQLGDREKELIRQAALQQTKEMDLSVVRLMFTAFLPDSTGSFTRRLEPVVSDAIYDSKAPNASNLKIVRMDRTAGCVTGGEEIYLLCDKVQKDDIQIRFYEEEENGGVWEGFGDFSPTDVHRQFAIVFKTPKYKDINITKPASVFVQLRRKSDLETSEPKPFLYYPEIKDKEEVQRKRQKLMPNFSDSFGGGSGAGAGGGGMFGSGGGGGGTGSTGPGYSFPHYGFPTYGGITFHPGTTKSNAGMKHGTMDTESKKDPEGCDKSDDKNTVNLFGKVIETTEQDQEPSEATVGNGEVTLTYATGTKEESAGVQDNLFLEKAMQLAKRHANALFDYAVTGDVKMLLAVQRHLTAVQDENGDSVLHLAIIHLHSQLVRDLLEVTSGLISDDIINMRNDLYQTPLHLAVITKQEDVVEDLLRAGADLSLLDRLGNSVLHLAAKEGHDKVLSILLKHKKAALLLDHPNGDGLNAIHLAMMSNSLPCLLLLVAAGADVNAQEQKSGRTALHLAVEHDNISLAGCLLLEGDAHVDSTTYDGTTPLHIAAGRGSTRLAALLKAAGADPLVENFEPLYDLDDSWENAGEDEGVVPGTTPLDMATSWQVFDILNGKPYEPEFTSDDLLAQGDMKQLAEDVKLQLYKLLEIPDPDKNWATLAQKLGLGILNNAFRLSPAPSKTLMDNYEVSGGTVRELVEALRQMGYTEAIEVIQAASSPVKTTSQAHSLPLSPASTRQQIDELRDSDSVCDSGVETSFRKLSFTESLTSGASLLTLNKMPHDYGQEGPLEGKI
Nuclear factor NF-kappa-B complex (Homo sapiens), sequence (Q00653 whole entry, looked up): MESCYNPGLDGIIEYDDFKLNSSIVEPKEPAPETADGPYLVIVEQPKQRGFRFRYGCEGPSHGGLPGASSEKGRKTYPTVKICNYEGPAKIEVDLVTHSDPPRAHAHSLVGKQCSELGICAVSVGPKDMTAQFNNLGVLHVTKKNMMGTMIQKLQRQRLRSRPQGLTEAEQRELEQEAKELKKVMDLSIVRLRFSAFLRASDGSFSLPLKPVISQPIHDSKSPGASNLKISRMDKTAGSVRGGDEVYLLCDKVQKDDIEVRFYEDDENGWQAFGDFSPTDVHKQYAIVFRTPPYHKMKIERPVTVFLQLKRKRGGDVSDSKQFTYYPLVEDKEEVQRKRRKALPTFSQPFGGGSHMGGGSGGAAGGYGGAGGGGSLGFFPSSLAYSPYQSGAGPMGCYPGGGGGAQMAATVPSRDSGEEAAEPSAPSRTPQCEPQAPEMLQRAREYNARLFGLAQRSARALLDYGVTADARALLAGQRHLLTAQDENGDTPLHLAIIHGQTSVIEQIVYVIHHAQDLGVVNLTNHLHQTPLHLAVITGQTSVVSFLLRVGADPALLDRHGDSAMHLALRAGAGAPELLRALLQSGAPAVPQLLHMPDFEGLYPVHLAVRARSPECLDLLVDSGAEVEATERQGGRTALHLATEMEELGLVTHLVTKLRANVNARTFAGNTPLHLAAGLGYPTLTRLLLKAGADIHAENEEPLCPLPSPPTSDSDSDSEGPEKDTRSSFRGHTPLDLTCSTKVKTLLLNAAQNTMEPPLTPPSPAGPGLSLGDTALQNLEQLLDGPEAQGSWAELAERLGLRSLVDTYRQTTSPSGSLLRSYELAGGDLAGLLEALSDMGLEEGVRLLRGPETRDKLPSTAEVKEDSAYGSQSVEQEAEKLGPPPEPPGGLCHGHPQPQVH
Nuclear factor NF-kappa-B complex (Homo sapiens), sequence (Q04206 whole entry, looked up): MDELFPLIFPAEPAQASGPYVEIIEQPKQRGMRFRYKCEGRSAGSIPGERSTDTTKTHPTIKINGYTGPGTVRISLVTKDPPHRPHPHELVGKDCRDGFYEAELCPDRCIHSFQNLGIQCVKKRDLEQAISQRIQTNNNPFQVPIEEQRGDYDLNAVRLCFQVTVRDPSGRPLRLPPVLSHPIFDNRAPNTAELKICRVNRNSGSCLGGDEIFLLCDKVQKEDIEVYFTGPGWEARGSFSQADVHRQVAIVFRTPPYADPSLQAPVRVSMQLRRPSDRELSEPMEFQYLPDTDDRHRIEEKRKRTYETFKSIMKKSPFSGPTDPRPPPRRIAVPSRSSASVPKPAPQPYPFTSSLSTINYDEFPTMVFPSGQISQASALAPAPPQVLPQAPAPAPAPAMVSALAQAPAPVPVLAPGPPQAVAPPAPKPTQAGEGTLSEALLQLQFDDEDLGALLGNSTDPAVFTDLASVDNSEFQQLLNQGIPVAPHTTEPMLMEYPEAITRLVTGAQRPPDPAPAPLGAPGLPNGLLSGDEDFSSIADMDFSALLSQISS

SMILES	inhibition [1]	inhibition [2]	inhibition [3]	EC50 [4]	selectivity ratio [5]
C[C@@]12CCC(=O)[C@@](C)(CO)[C@H]1CC[C@@]13CC[C@@H](C[C@H]12)[C@](O)(CO)C3	inactive	inactive	inactive		
C=C1C[C@@]23CC[C@@H]4C(C)(C)C(=O)CC[C@@]4(C)[C@@H]2C[C@@H]1C[C@H]3O	inactive	inactive	inactive		
CC(=O)O[C@H]1C2=C(C[C@H]3OC(=O)C(C)=C13)[C@@]1(C)[C@H](CC2)C(C)(C)CC[C@@H]1O				3.58 µM	8.6
CC1(C)C(=O)CC[C@]2(C)[C@@H]1CC[C@@]13CC[C@@H](C[C@H]12)C(=O)C3	inactive	inactive	inactive		
C=C1C[C@@]23CC[C@@H]4C(C)(C)C(=O)CC[C@@]4(C)[C@@H]2C[C@@H]1[C@@H](O)[C@H]3O	inactive	inactive	inactive		
C=C[C@@]1(C)C=C2CC[C@H]3[C@@](C)(CC[C@@H](OC(C)=O)[C@]3(C)C(=O)O)[C@@H]2C[C@@H]1O	inactive	inactive	inactive		
C=C[C@@]1(C)C=C2CC[C@@H]3[C@@](C)(C=O)[C@H](OC(C)=O)CC[C@@]3(C)[C@@H]2C[C@@H]1O	inactive	inactive	inactive		
C=C[C@@]1(C)C=C2CC[C@@H]3C(C)(C)[C@H](OC(C)=O)CC[C@@]3(C)[C@@H]2C[C@@H]1O	inactive	inactive	inactive		
CC1=C2[C@H]3O[C@]34CC[C@@H]3C(C)(C)CC[C@H](O)[C@@]3(C)[C@@H]4C[C@H]2OC1=O				7.4 µM	10.3
